Assay results as given in ChEMBL document CHEMBL4689842, “EUbOPEN Chemogenomics Library wave 1” (2021).

System: U2OS
Test: Multiplex assay against U2OS
Type: toxicity, cell-based
Conditions: human
Summary of the method: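 At seeding, live cells were stained with Hoechst33342, BioTracker Green Microtubule Cytoskeleton Dye, MitoTracker Red and Annexin V Alexa Fluor 680. After compound addition they were imaged on a CQ1 microscope at 37°C and 5% CO2, and CellPathfinder machine-learning gating sorted them into Hoechst high-intensity objects or normal cells, with normal cells further split into healthy, pyknosed or fragmented nuclei and pyknosed cells into mitotic or apoptotic. Tubulin, mitochondrial-mass and membrane-permeability phenotypes are given as per cents of cells with healthy nuclei.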

[1] = 12 h, 1 µM, compound concentration 1 uM, replicate 1
[2] = 12 h, 1 µM, compound concentration 1 uM, replicate 2
[3] = 12 h, 10 µM, compound concentration 10 uM, replicate 1
[4] = 12 h, 10 µM, compound concentration 10 uM, replicate 2
[5] = 24 h, 1 µM, compound concentration 1 uM, replicate 1
[6] = 24 h, 1 µM, compound concentration 1 uM, replicate 2
[7] = 24 h, 10 µM, compound concentration 10 uM, replicate 1
[8] = 24 h, 10 µM, compound concentration 10 uM, replicate 2
[9] = 48 h, 1 µM, compound concentration 1 uM, replicate 1
[10] = 48 h, 1 µM, compound concentration 1 uM, replicate 2
[11] = 48 h, 10 µM, compound concentration 10 uM, replicate 1
[12] = 48 h, 10 µM, compound concentration 10 uM, replicate 2

In the case of Nc1ccc(C(=O)Nc2cccc(-c3nc(N4CCOCC4)c4oc5ncccc5c4n3)c2)cn1, the “Population Apoptotic (%)” value [1] is reported as 42%, the “Population Fragmented Nuclei (%)” value [1] is reported as 20% and the “Population Healthy Nuclei (%)” value [1] is reported as 64%. For the same compound, the “Population Hoechst High Intensity Objects (%)” value [1] was 10%, the “Population Mitochondria Different-Phenotype (%)” value [1] was 36% and the “Population Mitotic Cells (%)” value [1] was 57%. The “Population Normal (%)” value [1] was 89%, the “Population Pyknosed Nuclei (%)” value [1] was 15% and the “Population Tubulin-Different-Phenotype (%)” value [1] was 54%. The “Total Cell Count” value [1] was 215, the “Population Apoptotic (%)” value [2] was 9% and the “Population Healthy Nuclei (%)” value [2] was 61%. The “Population Mitochondria Different-Phenotype (%)” value [2] was 21%, the “Population Mitotic Cells (%)” value [2] was 90% and the “Population Pyknosed Nuclei (%)” value [2] was 17%. For the same compound, the “Population Tubulin-Different-Phenotype (%)” value [2] was 28%, the “Total Cell Count” value [2] was 55 and the “Population Apoptotic (%)” value [3] was 56%. For the same compound, the “Population Fragmented Nuclei (%)” value [3] was 57%, the “Population Healthy Nuclei (%)” value [3] was 24% and the “Population Hoechst High Intensity Objects (%)” value [3] was 21%. The “Population Mitochondria Different-Phenotype (%)” value [3] was 83%, the “Population Mitotic Cells (%)” value [3] was 43% and the “Population Normal (%)” value [3] was 78%. The “Population Pyknosed Nuclei (%)” value [3] was 18%, the “Population Tubulin-Different-Phenotype (%)” value [3] was 93% and the “Total Cell Count” value [3] was 191. For the same compound, the “Population Apoptotic (%)” value [4] was 51%, the “Population Fragmented Nuclei (%)” value [4] was 62% and the “Population Healthy Nuclei (%)” value [4] was 15%. The “Population Hoechst High Intensity Objects (%)” value [4] was 19%, the “Population Mitochondria Different-Phenotype (%)” value [4] was 76% and the “Population Mitotic Cells (%)” value [4] was 48%. The “Population Normal (%)” value [4] was 80%, the “Population Pyknosed Nuclei (%)” value [4] was 22% and the “Population Tubulin-Different-Phenotype (%)” value [4] was 90%. For the same compound, the “Total Cell Count” value [4] was 69, the “Population Apoptotic (%)” value [5] was 46% and the “Population Fragmented Nuclei (%)” value [5] was 16%. The “Population Healthy Nuclei (%)” value [5] was 65%, the “Population Hoechst High Intensity Objects (%)” value [5] was 7% and the “Population Mitochondria Different-Phenotype (%)” value [5] was 31%. The “Population Mitotic Cells (%)” value [5] was 53%, the “Population Normal (%)” value [5] was 92% and the “Population Pyknosed Nuclei (%)” value [5] was 17%. For the same compound, the “Population Tubulin-Different-Phenotype (%)” value [5] was 51%, the “Total Cell Count” value [5] was 221 and the “Population Apoptotic (%)” value [6] was 21%. The “Population Fragmented Nuclei (%)” value [6] was 28%, the “Population Healthy Nuclei (%)” value [6] was 52% and the “Population Hoechst High Intensity Objects (%)” value [6] was 5%. For the same compound, the “Population Mitochondria Different-Phenotype (%)” value [6] was 42%, the “Population Mitotic Cells (%)” value [6] was 78% and the “Population Normal (%)” value [6] was 95%. The “Population Pyknosed Nuclei (%)” value [6] was 18%, the “Population Tubulin-Different-Phenotype (%)” value [6] was 27% and the “Total Cell Count” value [6] was 57. For the same compound, the “Population Apoptotic (%)” value [7] was 80%, the “Population Fragmented Nuclei (%)” value [7] was 59% and the “Population Healthy Nuclei (%)” value [7] was 14%. For the same compound, the “Population Hoechst High Intensity Objects (%)” value [7] was 23%, the “Population Mitochondria Different-Phenotype (%)” value [7] was 88% and the “Population Mitotic Cells (%)” value [7] was 19%. For the same compound, the “Population Normal (%)” value [7] was 76%, the “Population Pyknosed Nuclei (%)” value [7] was 26% and the “Population Tubulin-Different-Phenotype (%)” value [7] was 81%. The “Total Cell Count” value [7] was 201, the “Population Apoptotic (%)” value [8] was 84% and the “Population Fragmented Nuclei (%)” value [8] was 60%. For the same compound, the “Population Healthy Nuclei (%)” value [8] was 5%, the “Population Hoechst High Intensity Objects (%)” value [8] was 19% and the “Population Mitochondria Different-Phenotype (%)” value [8] was 100%. For the same compound, the “Population Mitotic Cells (%)” value [8] was 15%, the “Population Normal (%)” value [8] was 80% and the “Population Pyknosed Nuclei (%)” value [8] was 34%. The “Population Tubulin-Different-Phenotype (%)” value [8] was 100%, the “Total Cell Count” value [8] was 80 and the “Population Apoptotic (%)” value [9] was 57%. The “Population Fragmented Nuclei (%)” value [9] was 18%, the “Population Healthy Nuclei (%)” value [9] was 60% and the “Population Hoechst High Intensity Objects (%)” value [9] was 9%. For the same compound, the “Population Mitochondria Different-Phenotype (%)” value [9] was 28%, the “Population Mitotic Cells (%)” value [9] was 42% and the “Population Normal (%)” value [9] was 90%. The “Population Pyknosed Nuclei (%)” value [9] was 21%, the “Population Tubulin-Different-Phenotype (%)” value [9] was 45% and the “Total Cell Count” value [9] was 240. The “Population Apoptotic (%)” value [10] was 25%, the “Population Fragmented Nuclei (%)” value [10] was 28% and the “Population Healthy Nuclei (%)” value [10] was 53%. For the same compound, the “Population Hoechst High Intensity Objects (%)” value [10] was 7%, the “Population Mitochondria Different-Phenotype (%)” value [10] was 22% and the “Population Mitotic Cells (%)” value [10] was 75%. For the same compound, the “Population Normal (%)” value [10] was 92%, the “Population Pyknosed Nuclei (%)” value [10] was 17% and the “Population Tubulin-Different-Phenotype (%)” value [10] was 24%. For the same compound, the “Total Cell Count” value [10] was 56, the “Population Fragmented Nuclei (%)” value [11] was 62% and the “Population Healthy Nuclei (%)” value [11] was 5%. The “Population Hoechst High Intensity Objects (%)” value [11] was 23%, the “Population Mitochondria Different-Phenotype (%)” value [11] was 76% and the “Population Normal (%)” value [11] was 76%. For the same compound, the “Population Pyknosed Nuclei (%)” value [11] was 31%, the “Population Tubulin-Different-Phenotype (%)” value [11] was 66% and the “Total Cell Count” value [11] was 244. For the same compound, the “Population Apoptotic (%)” value [12] was 91%, the “Population Fragmented Nuclei (%)” value [12] was 65% and the “Population Healthy Nuclei (%)” value [12] was 8%. For the same compound, the “Population Hoechst High Intensity Objects (%)” value [12] was 16%, the “Population Mitochondria Different-Phenotype (%)” value [12] was 100% and the “Population Mitotic Cells (%)” value [12] was 8%. For the same compound, the “Population Normal (%)” value [12] was 83%, the “Population Pyknosed Nuclei (%)” value [12] was 26% and the “Population Tubulin-Different-Phenotype (%)” value [12] was 100%. The “Total Cell Count” value [12] was 98.
